According to ChEMBL document CHEMBL4364333, “High-throughput screening of bioactive compounds via new catalytic reaction in the pooled mixture” (Bioorg Med Chem Lett, 2019):
Activity calls are given as the source filed them. The rule behind the calls is not given here.

Key:
Format in all cases: cell-based
HeLa [1] = assay: Cytotoxicity against human HeLa cells expressing alkaline phosphatase assessed as reduction in cell viability at 40 uM incubated for 3 hrs by WST-1 assay
Procedure, shortened: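 HeLa cells stably expressing soluble secretory alkaline phosphatase, seeded at equal numbers, exposed to diluted test material for 3 h. Cytotoxicity read out as the number of live cells.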

HeLa [2] = assay: Inhibition of alkaline phosphatase secretion in human HeLa cells at 50 uM incubated for 3 hrs
Procedure, shortened: (§1)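 HeLa cells stably expressing soluble secretory alkaline phosphatase, seeded at equal cell numbers, were incubated with the test sample for 3 h. Alkaline phosphatase enzymatic activity in the culture medium was measured as the secretion read-out. Live cell number was counted in parallel to assess cytotoxicity.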

HeLa [3] = assay: Inhibition of alkaline phosphatase secretion in human HeLa cells incubated for 3 hrs
Procedure, shortened: (§2)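 HeLa cells stably expressing soluble secretory alkaline phosphatase, seeded at equal numbers, exposed to diluted test material for 3 h. Secretion read out as alkaline phosphatase enzymatic activity in the culture medium.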

HeLa [4] = assay: Inhibition of alkaline phosphatase secretion in human HeLa cells at 40 uM incubated for 3 hrs; procedure, shortened: as §2
HeLa [5] = assay: Inhibition of alkaline phosphatase secretion in human HeLa cells at 18 uM incubated for 3 hrs; procedure, shortened: as §1

| SMILES | Activity (HeLa [1]) | further results |
| --- | --- | --- |
| Cn1cc(C(c2cn(C)c3ccccc23)C(F)(F)F)c2ccccc21 | Non-Toxic |  |
| Fc1ccc2[nH]cc(C(c3c[nH]c4ccc(F)cc34)C(F)(F)F)c2c1 | Non-Toxic |  |
| Cn1cc(C(c2c[nH]c3ccccc23)C(F)(F)C(F)(F)F)c2ccccc21 (centres undefined) | Non-Toxic |  |
| Fc1ccc2[nH]cc(C(c3c[nH]c4ccccc34)C(F)(F)F)c2c1 (centres undefined) | Non-Toxic |  |
| Fc1cc(F)c2c(c1)[C@H]1CCC[C@H]1C(c1cccnc1)N2 (some centres undefined) |  | inhibition (HeLa [2]): Active |
| FC(F)(F)C(c1c[nH]c2ccc(Br)cc12)c1c[nH]c2ccc(Br)cc12 | Non-Toxic | inhibition (HeLa [3]): Active |
| FC(F)(F)C(c1c[nH]c2ccccc12)c1c[nH]c2ccccc12 | Non-Toxic | inhibition (HeLa [4]): Active |
| C[C@H]1CCC/C=C/[C@@H]2C[C@H](O)C[C@H]2[C@H](O)/C=C/C(=O)O1 |  | inhibition (HeLa [5]): Active |
| COc1ccc2[nH]cc(C(c3c[nH]c4ccccc34)C(F)(F)F)c2c1 (centres undefined) | Non-Toxic | inhibition (HeLa [3]): Active |
| FC(F)(F)C(F)(F)C(c1c[nH]c2ccc(Br)cc12)c1c[nH]c2ccc(Br)cc12 | Non-Toxic |  |
| Cn1cc(C(c2c[nH]c3ccccc23)C(F)(F)F)c2ccccc21 (centres undefined) | Non-Toxic |  |
| FC(F)(F)C(c1c[nH]c2ccccc12)c1c[nH]c2ccc(Br)cc12 (centres undefined) | Non-Toxic | inhibition (HeLa [3]): Active |
| Cn1cc(C(c2cn(C)c3ccccc23)C(F)(F)C(F)(F)F)c2ccccc21 | Non-Toxic |  |
| FC(F)(F)C(F)(F)C(c1c[nH]c2ccccc12)c1c[nH]c2ccccc12 | Non-Toxic | inhibition (HeLa [3]): Active |
